The source made the active and inactive calls. No cut-off for these calls is given here.
Assays:
[1] = system: Cryptococcus bacillisporus; experiment: Antimicrobial activity against Cryptococcus gattii serotype C isolate NIH191 assessed as heteroresistant isolates at 16 ug/ml; type: functional
Procedure, shortened: (§1)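 Population analysis: saline cell suspensions (1 × 103 to 4 × 10^3 CFU/ml) plated on plain YPD agar or YPD agar with various fluconazole concentrations; growth recorded after 72 h at 30°C; percentage of resistant subpopulation at each drug level calculated relative to drug-free plate growth.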

[2] = system: Cryptococcus gattii species complex; experiment: Antimicrobial activity against Cryptococcus gattii serotype C isolate H0058-1-818 assessed as heteroresistant isolates at 32 ug/ml; type: functional, Cryptococcus bacillisporus; procedure, shortened: as §1
[3] = system: Cryptococcus gattii species complex; experiment: Antimicrobial activity against Cryptococcus gattii serotype C isolate H0058-1-1941 assessed as heteroresistant isolates at 8 ug/ml; type: functional, Cryptococcus bacillisporus; procedure, shortened: as §1
[4] = system: Cryptococcus gattii species complex; experiment: Antimicrobial activity against fluconazole-resistant Cryptococcus gattii serotype B isolate RAM15 at 256 ug/ml; type: functional, organism-based; settings: Cryptococcus bacillisporus
[5] = system: Cryptococcus gattii species complex; experiment: Antimicrobial activity against Cryptococcus gattii serotype B isolate NIH189 assessed as concentration required for heteroresistance; type: functional, Cryptococcus bacillisporus
Procedure, shortened: (§2)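 Fluconazole spot test: 10-fold serial dilutions of each single-colony-purified strain spotted on YPD agar alone and YPD agar with fluconazole at 4 to 128 μg/ml. The level of heteroresistance to fluconazole (LHF) is the lowest drug concentration at which minor resistant subpopulations emerge within the spot.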

[6] = system: Cryptococcus gattii species complex; experiment: Antimicrobial activity against Cryptococcus gattii serotype C isolate H0058-1-818 assessed as heteroresistant isolates at 8 ug/ml; type: functional, Cryptococcus bacillisporus; procedure, shortened: as §1
[7] = system: Cryptococcus gattii species complex; experiment: Antimicrobial activity against Cryptococcus gattii serotype B isolate NIH281 assessed as concentration required for heteroresistance; type: functional, Cryptococcus bacillisporus; procedure, shortened: as §2
[8] = system: Cryptococcus gattii species complex; experiment: Antimicrobial activity against Cryptococcus gattii serotype C isolate H0058-1-1941 assessed as concentration required for heteroresistance; type: functional, Cryptococcus bacillisporus
[9] = system: Cryptococcus gattii species complex; experiment: Antimicrobial activity against Cryptococcus gattii serotype B isolate RAM-002 assessed as concentration required for heteroresistance; type: functional, Cryptococcus bacillisporus
[10] = system: Cryptococcus gattii species complex; experiment: Antimicrobial activity against Cryptococcus gattii serotype C isolate NIH113 assessed as heteroresistant isolates at 8 ug/ml; type: functional, Cryptococcus bacillisporus; procedure, shortened: as §1
[11] = system: Cryptococcus gattii species complex; experiment: Antimicrobial activity against Cryptococcus gattii serotype B isolate RB-17 assessed as concentration required for heteroresistance; type: functional, Cryptococcus bacillisporus
[12] = system: Cryptococcus gattii species complex; experiment: Antimicrobial activity against Cryptococcus gattii serotype C isolate H0058-1-2023 assessed as heteroresistant isolates at 2 ug/ml; type: functional, Cryptococcus bacillisporus; procedure, shortened: as §1
[13] = system: Cryptococcus gattii species complex; experiment: Antimicrobial activity against Cryptococcus gattii serotype C isolate NIH298 assessed as heteroresistant isolates at 2 ug/ml; type: functional, Cryptococcus bacillisporus
Procedure, shortened: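 Cell suspensions of 1 × 10^3 to 4 × 10^3 CFU/ml were made in sterile saline and plated on plain YPD agar or YPD agar with various fluconazole concentrations. Plates were incubated at 30°C for 72 h, and the percentage of resistant subpopulation emerging was recorded.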

[14] = system: Cryptococcus gattii species complex; experiment: Antimicrobial activity against Cryptococcus gattii serotype B isolate RAM002 assessed as heteroresistant isolates at 4 ug/ml; type: functional, Cryptococcus bacillisporus; procedure, shortened: as §1
[15] = system: Cryptococcus gattii species complex; experiment: Antimicrobial activity against Cryptococcus gattii serotype B isolate RB-3 assessed as concentration required for heteroresistance; type: functional, Cryptococcus bacillisporus
[16] = system: Cryptococcus gattii species complex; experiment: Antimicrobial activity against Cryptococcus gattii serotype C isolate H0058-1-2086 assessed as concentration required for heteroresistance; type: functional, Cryptococcus bacillisporus
[17] = system: Cryptococcus gattii species complex; experiment: Antimicrobial activity against Cryptococcus gattii serotype B isolate VPB572-058 assessed as heteroresistant isolates at 16 ug/ml; type: functional, Cryptococcus bacillisporus; procedure, shortened: as §1
[18] = system: Cryptococcus gattii species complex; experiment: Antimicrobial activity against Cryptococcus gattii serotype B isolate B3939 assessed as heteroresistant isolates at 4 ug/ml; type: functional, Cryptococcus bacillisporus
Procedure, shortened: (§3)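 Population analysis: cells suspended in sterile saline at 1 × 10³ to 4 × 10³ CFU/ml and plated on plain YPD agar or YPD agar with various fluconazole concentrations. Plates incubated at 30°C for 72 h. The resistant subpopulation at each concentration is recorded as a percentage of the population.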

[19] = system: Cryptococcus gattii species complex; experiment: Antimicrobial activity against Cryptococcus gattii serotype B isolate RAM15 assessed as heteroresistant isolates at 16 ug/ml; type: functional, Cryptococcus bacillisporus; procedure, shortened: as §1
[20] = system: Cryptococcus gattii species complex; experiment: Antimicrobial activity against Cryptococcus gattii serotype C isolate NIH312 assessed as concentration required for heteroresistance; type: functional, Cryptococcus bacillisporus
Procedure, shortened: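 […] on YPD agar at 4 to 128 μg/ml. The lowest drug concentration at which minor resistant subpopulations emerged within the patch was scored as the strain's level of heteroresistance.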

[21] = system: Cryptococcus gattii species complex; experiment: Antimicrobial activity against Cryptococcus gattii serotype C isolate H0058-1-818 assessed as concentration required for heteroresistance; type: functional, Cryptococcus bacillisporus
[22] = system: Cryptococcus gattii species complex; experiment: Antimicrobial activity against Cryptococcus gattii serotype B isolate RB-11 assessed as concentration required for heteroresistance; type: functional, Cryptococcus bacillisporus
[23] = system: Cryptococcus bacillisporus; experiment: Antimicrobial activity against Cryptococcus gattii serotype C isolate NIH191 assessed as concentration required for heteroresistance; type: functional
[24] = system: Cryptococcus gattii species complex; experiment: Antimicrobial activity against Cryptococcus gattii serotype B isolate NIH76 assessed as concentration required for heteroresistance; type: functional, Cryptococcus bacillisporus; procedure, shortened: as §2
[25] = system: Cryptococcus gattii species complex; experiment: Antimicrobial activity against Cryptococcus gattii serotype B isolate NIH184 assessed as heteroresistant isolates at 4 ug/ml; type: functional, Cryptococcus bacillisporus; procedure, shortened: as §3
[26] = system: Cryptococcus gattii species complex; experiment: Antimicrobial activity against Cryptococcus gattii serotype C isolate H0058-1-2023 assessed as heteroresistant isolates at 4 ug/ml; type: functional, Cryptococcus bacillisporus; procedure, shortened: as §1
[27] = system: Cryptococcus gattii species complex; experiment: Antimicrobial activity against Cryptococcus gattii serotype B isolate B5765 assessed as concentration required for heteroresistance; type: functional, Cryptococcus bacillisporus; procedure, shortened: as §2
[28] = system: Cryptococcus gattii species complex; experiment: Antimicrobial activity against Cryptococcus gattii serotype C isolate NIH113 assessed as heteroresistant isolates at 16 ug/ml; type: functional, Cryptococcus bacillisporus; procedure, shortened: as §1
[29] = system: Cryptococcus gattii species complex; experiment: Antimicrobial activity against Cryptococcus gattii serotype C isolate NIH18 assessed as heteroresistant isolates at 32 ug/ml; type: functional, Cryptococcus bacillisporus, serotype B isolate  NIH18; procedure, shortened: as §1
[30] = system: Cryptococcus gattii species complex; experiment: Antimicrobial activity against Cryptococcus gattii serotype B isolate NIH535 assessed as concentration required for heteroresistance; type: functional, Cryptococcus bacillisporus; procedure, shortened: as §2
[31] = system: Cryptococcus gattii species complex; experiment: Antimicrobial activity against Cryptococcus gattii serotype B isolate NIH367 assessed as heteroresistant isolates at 2 ug/ml; type: functional, Cryptococcus bacillisporus; procedure, shortened: as §3
[32] = system: Cryptococcus gattii species complex; experiment: Antimicrobial activity against Cryptococcus gattii serotype C isolate H0058-1-78 assessed as heteroresistant isolates at 8 ug/ml; type: functional, Cryptococcus bacillisporus; procedure, shortened: as §1
[33] = system: Cryptococcus gattii species complex; experiment: Antimicrobial activity against fluconazole-resistant Cryptococcus gattii serotype B isolate RB14 at 256 ug/ml; type: functional, organism-based; settings: Cryptococcus bacillisporus
[34] = system: Cryptococcus gattii species complex; experiment: Antimicrobial activity against Cryptococcus gattii serotype B isolate NIH771 assessed as concentration required for heteroresistance; type: functional, Cryptococcus bacillisporus; procedure, shortened: as §2
[35] = system: Cryptococcus gattii species complex; experiment: Antimicrobial activity against Cryptococcus gattii serotype B isolate NIH409 assessed as heteroresistant isolates at 8 ug/ml; type: functional, Cryptococcus bacillisporus; procedure, shortened: as §3
[36] = system: Cryptococcus gattii species complex; experiment: Antimicrobial activity against Cryptococcus gattii serotype B isolate NIH198 assessed as heteroresistant isolates at 16 ug/ml; type: functional, Cryptococcus bacillisporus; procedure, shortened: as §3
[37] = system: Cryptococcus gattii species complex; experiment: Antimicrobial activity against Cryptococcus gattii serotype B isolate RB14 assessed as heteroresistant isolates at 8 ug/ml; type: functional, Cryptococcus bacillisporus; procedure, shortened: as §1
[38] = system: Cryptococcus gattii species complex; experiment: Antimicrobial activity against Cryptococcus gattii serotype B isolate NIH409 assessed as concentration required for heteroresistance; type: functional, Cryptococcus bacillisporus; procedure, shortened: as §2
[39] = system: Cryptococcus deuterogattii; experiment: Antimicrobial activity against Cryptococcus gattii serotype B isolate NIH444 assessed as heteroresistant isolates at 8 ug/ml; type: functional, Cryptococcus bacillisporus; procedure, shortened: as §3
[40] = system: Cryptococcus gattii species complex; experiment: Antimicrobial activity against Cryptococcus gattii serotype C isolate NIH187 assessed as concentration required for heteroresistance; type: functional, Cryptococcus bacillisporus
[41] = system: Cryptococcus deuterogattii; experiment: Antimicrobial activity against Cryptococcus gattii serotype B isolate NIH444 assessed as heteroresistant isolates at 4 ug/ml; type: functional, Cryptococcus bacillisporus; procedure, shortened: as §3
[42] = system: Cryptococcus gattii species complex; experiment: Antimicrobial activity against Cryptococcus gattii serotype B isolate RAM-005 assessed as concentration required for heteroresistance; type: functional, Cryptococcus bacillisporus
[43] = system: Cryptococcus deuterogattii; experiment: Antimicrobial activity against Cryptococcus gattii serotype B isolate NIH444 assessed as concentration required for heteroresistance; type: functional, Cryptococcus bacillisporus; procedure, shortened: as §2

OC(Cn1cncn1)(Cn1cncn1)c1ccc(F)cc1F [FLUCONAZOLE]
Activity [1]: 100%
Activity [2]: 16%
Activity [3]: 100%
Activity [4]: inactive
Activity [5]: 16 µg/mL
Activity [6]: 100%
Activity [7]: 4 µg/mL
Activity [8]: 32 µg/mL
Activity [9]: 32 µg/mL
Activity [10]: 100%
Activity [11]: 32 µg/mL
Activity [12]: 100%
Activity [13]: 100%
Activity [14]: 100%
Activity [15]: 8 µg/mL
Activity [16]: 32 µg/mL
Activity [17]: 100%
Activity [18]: 100%
Activity [19]: 100%
Activity [20]: 32 µg/mL
Activity [21]: 32 µg/mL
Activity [22]: 32 µg/mL
Activity [23]: 32 µg/mL
Activity [24]: 32 µg/mL
Activity [25]: 100%
Activity [26]: 100%
Activity [27]: 16 µg/mL
Activity [28]: 100%
Activity [29]: 0.44%
Activity [30]: 4 µg/mL
Activity [31]: 100%
Activity [32]: 100%
Activity [33]: inactive
Activity [34]: 32 µg/mL
Activity [35]: 100%
Activity [36]: 1.9%
Activity [37]: 100%
Activity [38]: 32 µg/mL
Activity [39]: 100%
Activity [40]: 32 µg/mL
Activity [41]: 100%
Activity [42]: 32 µg/mL
Activity [43]: 32 µg/mL

Reference: ChEMBL document CHEMBL1255501, “Heteroresistance of Cryptococcus gattii to fluconazole” (2010)
